Several values for one entry are separate records, joined by “and”; a condition that tells them apart may be missing. Equal values may be shown once. Entries after “also recorded” stand apart in the source; their conditions may differ.

Data set [1] has as its system Nox5. To be noted: peptide from the scaffold domain of Cav-1; ref [13]; cited from earlier work.
Data set [2] has as its system nitric oxide synthase. As to conditions: Cav-1p residues 82–101; ref [26]; cited from earlier work.
The test system of data set [3] is CaM. The data set is described as follows: CaM/CMBD binding by Trp fluorescence.
Data set [4] deals with CaM. The data set is described as follows: CaM/CMBD binding by Trp fluorescence anisotropy. As to conditions: Ca^2+. Summed up: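 Trp anisotropy of 1 μM CMBD peptide (residues 671–689) was recorded during CaM titration. Excitation was 280 or 295 nm, and excitation and emission slits were both 10 nm, with polarizers. Buffer was 50 mM Tris, pH 7.5, 2 mM Ca²⁺, at room temperature. Anisotropy values were fitted following earlier work. Values are mean ± SD of at least three runs.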

In data set [5] the test system is CaM. The data set is described as follows: CaM/CMBD binding by isothermal titration calorimetry. Summed up: (§1)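 ITC was run on a VP-ITC at 25 °C in 50 mM Tris, 2 mM Ca²⁺, pH 7.5, with 0.15–0.25 M NaCl added for salt studies. Injections were 5 or 10 μL over 10 or 20 s, spaced 120 s. Heat of dilution (titrant into buffer) was subtracted. Data were fitted with a one-set-of-sites model. Back-titration used 250 μM CaM into 40 μM CMBD. Values are mean ± SD.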

Data set [6] concerns NCaM. The data set is described as follows: CMBD/NCaM binding by isothermal titration calorimetry. As to conditions: CMBD titrated into NCaM; 50 mM Tris, pH 7.5, 2 mM Ca^2+, 25 °C; mean ± SD. Summed up:
as §1
A general note: ITC needs no label: the signal is the heat of the interaction.

In data set [7] the test system is CCaM. The data set is described as follows: CMBD/CCaM binding by isothermal titration calorimetry. To be noted: CMBD titrated into CCaM; 50 mM Tris, pH 7.5, 2 mM Ca^2+, 25 °C; mean ± SD. Summed up: as §1
In data set [8] the test system is CaM. The data set is described as follows: CaM interaction by size-exclusion chromatography. It is filed as binding. As to conditions: D-CMBD with CaM; for Complex with CaM in SEC, Ca^2+: 0.2 M NaCl, 2 mM Ca^2+. Summed up:
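HPLC size-exclusion used a Shodex KW802.5 column at 1.0 mL/min with 280 nm detection. Buffer was Tris, pH 7.5, with 0.2 M NaCl (range 0.2–0.5 M) plus 2 mM Ca²⁺ or 1 mM EDTA. Samples were filtered through 0.45 μm. MBP-DH constructs, alone or mixed with CaM or Dansyl-CaM, were compared with BSA. Collected fractions were assayed for Dansyl fluorescence.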
Background: In gel filtration, larger molecules generally elute earlier.

Data set [9] relates to D-CaM. The data set is described as follows: CMBD binding to Ca^2+-D-CaM by fluorescence. To be noted: CMBD added to 2 μM D-CaM, 50 mM Tris, 2 mM Ca^2+, pH 7.5. Summed up: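 D-CaM (Dansyl-labelled calmodulin) was excited at 335 nm, with excitation and emission slits of 2 and 5 nm, on a temperature-controlled fluorometer. Emission spectra were followed during titration with MBP-fused Nox5 dehydrogenase (DH) constructs or CMBD peptide. Buffer was 50 mM Tris, pH 7.5, with 2 mM Ca²⁺. Fits of intensity changes followed earlier work. Each measurement was done at least three times using 2–3 protein batches.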

Data set [10] relates to CaM. As to conditions: Ca^2+-CaM; ref [11]; cited from earlier work.
The subject of data set [11] is CaM. As to conditions: titration curve inflection point; ref [18]; cited from earlier work.
The subject of data set [12] is CaM. As to conditions: ref [17]; cited from earlier work.
The test system of data set [13] is CaM. The data set is described as follows: CaM/D-CMBD binding by Dansyl fluorescence. Summed up:
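N-terminally Dansyl-labelled Nox5β CMBD peptide (residues 671–689) was titrated with CaM at room temperature. Excitation was 335 nm, with 2/5 nm slits. Buffer was 50 mM Tris, pH 7.5, with 2 mM Ca²⁺ or 1 mM EDTA. Emission maxima and intensity changes were recorded and fitted following earlier work. Values are mean ± SD of at least three runs.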

Data set [14] is described as follows: Size-exclusion chromatography, oligomeric states. It is filed as physicochemical. Summed up: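 HPLC gel filtration of amylose-purified MBP-fused NOX5 dehydrogenase domain, run against CaM and BSA references. Column equilibrated in Tris pH 7.5 (50 mM per figure legends, 20 mM per methods) with 0.2 M NaCl (0.2–0.5 M range), plus 2 mM Ca²⁺ or 1 mM EDTA. Runs at 1.0 mL/min with 280 nm detection. 2 M urea added to partially dissociate oligomers. Species assigned by elution time.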

With “Cav-1P: peptide from the scaffold domain of Cav-1 (residues 82–101) (DGIWKASFTTFTVTKYWFYR; UniProt Q03135 82-101, looked up, fragment)”, the “Effect on Nox5's superoxide-generating activity” value in data set [1] is recorded as “inhibit the Nox5's superoxide-generating activity”. The “Effect on NO production” value in data set [2] is listed as “inhibits the NO production”.

H2NRPDWSKVFQKVAAEKKGKVCOOH [CMBD]: in data set [3] (330 nm, Ca^2+), the “Equivalents of CaM to saturate binding (intensity)” value is given as “one”. The “Emission maximum, CaM-bound CMBD” value in [3] (Trp fluorescence upon addition of CaM, Ca^2+) is listed as 330 nm. Further, the “CaM binding in the absence of Ca^2+ (CMBD)” value in data set [3] (Trp fluorescence, 50 mM Tris, pH 7.5, 1 mM EDTA) is given as “A similar finding using CMBD's Trp fluorescence was found in the absence of Ca^2+; also recorded: non-specific electrostatic interaction which is not biologically significant”. In [3] (Trp fluorescence, blue shift, Ca^2+), the “Wavelength shift on CaM binding” value was approximately 20 nm. For the same substance, the “Molar ratio at saturation (anisotropy)” value in data set [4] (1 μM CMBD with CaM) is on record as approximately 1.2. Besides, the “Trp anisotropy value (r), complexed with CaM (maximum)” value in data set [4] (1 μM CMBD with CaM, emission 352 nm) came out at 0.136. The “Trp anisotropy value (r), peptide alone” value in data set [4] (1 μM CMBD, emission 352 nm) is 0.0405. For the same substance, in data set [5] (250 μM CaM into 40 μM CMBD, 25 °C), the “nCaM/CMBD, ITC back-titration” value amounted to 0.56. The “Effect of NaCl on binding” value in data set [5] (0.1 − 0.25 M NaCl) is “does not change significantly”. Also, the “Stoichiometry n[peptide]/Protein (nCMBD/CaM), ITC CaM/CMBD (back-titration)” value in [5] (converted from nCaM/CMBD, 250 μM CaM into 40 μM CMBD, 25 °C, mean ± SD) is 1.79 and 1.79 ± 0.11. Also, the “Cooperativity of CMBD binding” value in data set [5] (two CMBD peptides on half-domains of CaM) was “no cooperativity was observed”. In addition, in data set [6], the “Binding constant, ITC CMBD/NCaM” value was “(2.42 ± 1.21) x 10^6 M^-1”. For the same substance, the “Binding constant, ITC CMBD/CCaM” value in data set [7] is on record as “(9.50 ± 0.62) x 10^5 M^-1”. Moreover, in data set [8], the “Complex with CaM in SEC, Ca^2+” value is “a stable Ca^2+-CaM/CMBD complex was formed in non-equilibrium system”. Moreover, the “Intensity change, CMBD with D-CaM” value in [9] is listed as “very small intensity; also recorded: small intensity change”. Also, the “ANS fluorescence decrease of CaM/CMBD” value in data set [10] is listed as approximately 3%. Further, in data set [11], the “Ka, previous estimate” value was 4e+07 M⁻¹ and the “Stoichiometry, previous estimate” value was “near unity stoichiometry”. Also, the “Binding mode in crystal structure” value in [12] is recorded as “each of the two CMBD peptides is bound in the cleft formed in half-domain”.

H2NRPDWSKVFQKVAAEKKGKVCOOH [D-CMBD]: in data set [13] (2 μM D-CMBD titrated with CaM, Dansyl fluorescence, 50 mM Tris, pH 7.5, 2 mM Ca^2+, room temperature, mean ± SD), the “Stoichiometry n[Peptide]/[Protein], CaM/D-CMBD” value is 2.11 and 2.11 ± 0.11. In addition, in [13] (Ca^2+), the “Dansyl emission maximum, D-CMBD alone” value turned out to be 550 nm; the “Dansyl emission maximum, D-CMBD with CaM” value is 518 nm; the “Dansyl intensity increase on CaM binding” value was approximately 8 fold. Moreover, in [13] (absence of Ca^2+ (EDTA), estimated, diminished in a higher ionic strength), the “Binding affinity in the absence of Ca^2+” value was ~10^5 M^-1. For the same substance, the “SEC elution time, EDTA / apo” value in data set [14] (KW802.5 column, 1.0 mL/min, 0.2 M NaCl, 1 mM EDTA, pH 7.5) worked out at 25.67 min. The “SEC elution time, Ca^2+” value in data set [14] (KW802.5 column, 1.0 mL/min, 0.2 M NaCl, 2 mM Ca^2+, pH 7.5) was 29.31 min. Also, in data set [8] (1 mM EDTA), the “Dansyl fluorescence in CaM fraction, absence of Ca^2+” value is “No Dansyl fluorescence was found in the CaM fractions”. Besides, the “Complex with CaM in SEC, Ca^2+” value in data set [8] is “complexed with Ca^2+-CaM when a large excess of CaM was included”.

In the case of “Bovine serum albumin (BSA): Bovine serum albumin, SEC standard [reference compound]”, the “SEC elution time, BSA monomer” value in data set [14] (50 mM Tris, pH 7.5, 0.2 M NaCl, 66 kDa) was 8.57 min. In addition, in data set [14] (50 mM Tris, pH 7.5, 0.2 M NaCl, 132 kDa), the “SEC elution time, BSA dimer” value is 7.76 min. For the same substance, the “SEC elution time, BSA trimer” value in data set [14] (50 mM Tris, pH 7.5, 0.2 M NaCl, 198 kDa) is 7.23 min.

As for hemoglobin [reference compound], the “SEC elution time, reference protein” value in [14] (0.2 M NaCl, same settings) amounted to 9.51 min.
